Experiment [1] concerns MCF7. The experiment can be described thus: Induction of apoptosis in human MCF7 cells at 1 nM after 24 hrs by Annexin V-phycoerythrin/7-AAD staining based flow cytometric analysis relative to control. In kind it is functional. On the technique in general: Flow cytometry measures light scatter and fluorescence of single cells or particles in a stream.
In experiment [2] the test system is BT-474. Nature of the experiment: Induction of apoptosis in human BT474 cells at 2 nM after 24 hrs by Annexin V-phycoerythrin/7-AAD staining based flow cytometric analysis relative to control. In kind it is functional.
Experiment [3] concerns MDA-MB-468. The experiment can be described thus: Induction of apoptosis in human MDA-MB-468 cells at 1 nM after 24 hrs by Annexin V-phycoerythrin/7-AAD staining based flow cytometric analysis relative to control. In kind it is functional.
In experiment [4] the test system is MDA-MB-468. Nature of the experiment: Synergistic cytotoxicity against human MDA-MB-468 cells assessed as combination index at 0.5 to 2 uM after 24 hrs in presence of 5 to 20 nM of paclitaxel by MTT assay. In kind it is functional. In outline:
(§1)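 The Chou–Talalay median-effect method was applied to 24 h MTT viability data. Five fixed-ratio plumbagin (μM)/paclitaxel (nM) combinations were used: for MCF-7 1/0.5, 2/1, 3/3, 4/5, 5/10. Cell-line-specific series were used for BT474 and MDA-MB-468. Single agents were run in parallel. CI was computed at several effect levels.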
(Tetrazolium dyes change colour on reduction, which living cells bring about.)

Experiment [5] relates to BT-474. Nature of the experiment: Synergistic cytotoxicity against human BT474 cells assessed as combination index at 1 to 5 uM after 24 hrs in presence of 0.1 to 20 nM of paclitaxel by MTT assay. In kind it is functional. In outline:
as §1

In experiment [6] the test system is MCF7. Nature of the experiment: Synergistic cytotoxicity against human MCF7 cells assessed as combination index at 1 to 5 uM after 24 hrs in presence of 0.5 to 10 nM of paclitaxel by MTT assay. In kind it is functional. In outline: as §1
For experiment [7], the system named is MCF7. The experiment can be described thus: Induction of apoptosis in human MCF7 cells up to 3 uM after 24 hrs in presence of 1 nM of paclitaxel by Annexin V-phycoerythrin/7-AAD staining based flow cytometric analysis relative to control. In kind it is functional. The procedure, abridged:
(§2)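 Cells were treated for 24 h with single agents or combinations, then washed in annexin-binding buffer and stained with annexin V-PE and 7-AAD for 30 min at 15 °C in the dark. Apoptotic fraction was read by flow cytometry. DMSO was 0.5% final. Data from at least three independent experiments, one-way ANOVA with Tukey's test.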

Experiment [8] has as its system BT-474. The experiment can be described thus: Induction of apoptosis in human BT474 cells up to 2.5 uM after 24 hrs in presence of 2 nM of paclitaxel by Annexin V-phycoerythrin/7-AAD staining based flow cytometric analysis relative to control. In kind it is functional. The procedure, abridged: as §2
Experiment [9] concerns MCF7. The experiment can be described thus: Induction of apoptosis in human MCF7 cells pre-treated with ERK1/2 siRNA at 2 uM in presence of 1 nM paclitaxel by Annexin V-phycoerythrin/7-AAD staining based flow cytometric analysis relative to control. In kind it is functional, cell-based. In outline:
(§3)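 Cells were transiently transfected for 24 h with ERK1 and ERK2 siRNA (0.5 μg) or scrambled control siRNA, with knockdown checked by Western blot. Cells were then treated for 24 h with the combination, stained with annexin V-PE and 7-AAD, and analysed by flow cytometry. Apoptosis was compared against control-siRNA cells.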

For experiment [10], the system named is MDA-MB-468. The experiment can be described thus: Induction of apoptosis in human MDA-MB-468 cells at 0.2 uM after 24 hrs in presence of 1 nM of paclitaxel by Annexin V-phycoerythrin/7-AAD staining based flow cytometric analysis relative to control. In kind it is functional. The procedure, abridged:
as §2

In experiment [11] the test system is MDA-MB-468. Nature of the experiment: Induction of apoptosis in human MDA-MB-468 cells at 0.5 uM after 24 hrs in presence of 1 nM of paclitaxel by Annexin V-phycoerythrin/7-AAD staining based flow cytometric analysis relative to control. In kind it is functional. In outline: as §2
The target in experiment [12] is T1, Mitogen-activated protein kinase; ERK1/ERK2 (Homo sapiens) (UniProt P27361+P28482). Nature of the experiment: Inhibition of ERK1/2 in human MCF7 cells assessed as reduction in EGF-induced phosphorylation of ERK1/2 level up to 1 uM preincubated for 24 hrs followed by EGF addition and measured after 30 mins by Western blot analysis. In kind it is cell-based.
In experiment [13] the target is T1, Mitogen-activated protein kinase; ERK1/ERK2 (Homo sapiens). The experiment can be described thus: Inhibition of ERK1/2 in human BT474 cells assessed as reduction in EGF-induced phosphorylation of ERK1/2 level up to 1 uM preincubated for 24 hrs followed by EGF addition and measured after 30 mins by Western blot analysis. In kind it is cell-based. A general note: In western blotting, separated proteins are transferred to a membrane and probed.

The target is the same in experiment [14]. Nature of the experiment: Inhibition of ERK1/2 in human MDA-MB-468 cells assessed as reduction in EGF-induced phosphorylation of ERK1/2 level up to 0.5 uM preincubated for 24 hrs followed by EGF addition and measured after 30 mins by Western blot analysis. In kind it is cell-based.
The target is the same in experiment [15]. Nature of the experiment: Inhibition of ERK1/2 in human MCF7 cells assessed as reduction in EGF-induced phosphorylation of ERK1/2 at Thr202/Tyr204 residues up to 3 uM preincubated for 1 hrs followed by EGF addition and measured after 30 mins by AlphaScreen analysis relative to control. In kind it is cell-based.
For experiment [16] the target is unchanged. The experiment can be described thus: Inhibition of ERK1/2 in human BT474 cells assessed as reduction in EGF-induced phosphorylation of ERK1/2 at Thr202/Tyr204 residues up to 2 uM preincubated for 1 hrs followed by EGF addition and measured after 30 mins by AlphaScreen analysis relative to control. In kind it is cell-based.
Experiment [17] shares this target. The experiment can be described thus: Inhibition of ERK1/2 in human MDA-MB-468 cells assessed as reduction in EGF-induced phosphorylation of ERK1/2 at Thr202/Tyr204 residues up to 1 uM preincubated for 1 hrs followed by EGF addition and measured after 30 mins by AlphaScreen analysis relative to control. In kind it is cell-based.
The target is the same in experiment [18]. The experiment can be described thus: Inhibition of ERK1/2 in human MCF7 cells assessed as reduction in paclitaxel-induced phosphorylation of ERK1/2 at Thr202/Tyr204 residues up to 3 uM preincubated for 1 hrs followed by 1 nM paclitaxel addition and measured after 30 mins by AlphaScreen analysis relative to control. In kind it is cell-based.
For experiment [19] the target is unchanged. The experiment can be described thus: Inhibition of ERK1/2 in human BT474 cells assessed as reduction in paclitaxel-induced phosphorylation of ERK1/2 at Thr202/Tyr204 residues up to 2 uM preincubated for 1 hrs followed by 1 nM paclitaxel addition and measured after 30 mins by AlphaScreen analysis relative to control. In kind it is cell-based.
For experiment [20] the target is unchanged. The experiment can be described thus: Inhibition of ERK1/2 in human MDA-MB-468 cells assessed as reduction in paclitaxel-induced phosphorylation of ERK1/2 at Thr202/Tyr204 residues up to 1 uM preincubated for 1 hrs followed by 1 nM paclitaxel addition and measured after 30 mins by AlphaScreen analysis relative to control. In kind it is cell-based.
Experiment [21] relates to MDA-MB-468. The experiment can be described thus: Induction of apoptosis in human MDA-MB-468 cells pre-treated with ERK1/2 siRNA at 0.2 uM in presence of 1 nM paclitaxel by Annexin V-phycoerythrin/7-AAD staining based flow cytometric analysis relative to control. In kind it is functional. In outline:
as §3

The test system of experiment [22] is BT-474. The experiment can be described thus: Induction of apoptosis in human BT474 cells pre-treated with ERK1/2 siRNA at 1.5 uM in presence of 2 nM paclitaxel by Annexin V-phycoerythrin/7-AAD staining based flow cytometric analysis relative to control. In kind it is functional, cell-based. The procedure, abridged: as §3
In experiment [23] the test system is MCF7. The experiment can be described thus: Cytotoxicity against human MCF7 cells assessed as reduction in cell viability after 24 hrs by MTT assay. Particulars: MCF7, 24 h.
Experiment [24] deals with MCF7/PTX. Nature of the experiment: Cytotoxicity against paclitaxel-resistant human MCF7/PTX cells assessed as reduction in cell viability after 24 hrs by MTT assay. In kind it is functional, cell-based. The procedure, abridged:
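MTT viability after 24 h exposure. MCF-7/PTX cells were derived from MCF-7 by three months of culture in rising paclitaxel (0.4 to 6.0 nM). Cells grew in RPMI with 10% FBS at 37 °C, 5% CO2. Compounds were dissolved in DMSO, 0.5% final. At least three independent experiments.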

Experiment [25] relates to MCF7/PTX. Nature of the experiment: Induction of apoptosis in paclitaxel-resistant human MCF7/PTX cells at 3 uM after 24 hrs by Annexin V-phycoerythrin/7-AAD staining based flow cytometric analysis relative to control. In kind it is functional. The procedure, abridged: as §2
Experiment [26] has as its system MCF7. The experiment can be described thus: Induction of apoptosis in human MCF7 cells at 3 uM after 24 hrs by Annexin V-phycoerythrin/7-AAD staining based flow cytometric analysis relative to control. In kind it is functional. The procedure, abridged: as §2
The target in experiment [27] is T1, Mitogen-activated protein kinase; ERK1/ERK2 (Homo sapiens). Nature of the experiment: Inhibition of ERK1/2 in paclitaxel-resistant human MCF7/PTX cells assessed as reduction in paclitaxel-induced phosphorylation of ERK1/2 at Thr202/Tyr204 residues up to 3 uM preincubated for 1 hrs followed by 1 nM paclitaxel addition and measured after 30 mins by AlphaScreen analysis. In kind it is cell-based.

The test system of experiment [28] is MCF7/PTX. Nature of the experiment: Potentiation of paclitaxel-induced apoptosis in paclitaxel-resistant human MCF7/PTX cells at 2 uM after 24 hrs by Annexin V-phycoerythrin/7-AAD staining based flow cytometric analysis. In kind it is functional, cell-based. The procedure, abridged:
as §2

Activity calls are given as the source filed them. No cut-off for these calls is given here.

T1 sequence (P27361 whole entry, looked up): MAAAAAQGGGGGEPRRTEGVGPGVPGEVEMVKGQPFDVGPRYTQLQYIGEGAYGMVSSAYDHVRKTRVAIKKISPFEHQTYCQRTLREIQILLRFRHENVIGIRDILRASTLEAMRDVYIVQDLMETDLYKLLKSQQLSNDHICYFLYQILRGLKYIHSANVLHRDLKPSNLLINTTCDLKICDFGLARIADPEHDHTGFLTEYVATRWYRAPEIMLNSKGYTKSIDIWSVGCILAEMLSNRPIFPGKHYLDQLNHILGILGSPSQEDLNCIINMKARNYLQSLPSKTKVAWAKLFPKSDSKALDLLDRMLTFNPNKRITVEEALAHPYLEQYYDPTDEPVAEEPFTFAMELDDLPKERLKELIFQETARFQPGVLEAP
T1 sequence (P28482 whole entry, looked up): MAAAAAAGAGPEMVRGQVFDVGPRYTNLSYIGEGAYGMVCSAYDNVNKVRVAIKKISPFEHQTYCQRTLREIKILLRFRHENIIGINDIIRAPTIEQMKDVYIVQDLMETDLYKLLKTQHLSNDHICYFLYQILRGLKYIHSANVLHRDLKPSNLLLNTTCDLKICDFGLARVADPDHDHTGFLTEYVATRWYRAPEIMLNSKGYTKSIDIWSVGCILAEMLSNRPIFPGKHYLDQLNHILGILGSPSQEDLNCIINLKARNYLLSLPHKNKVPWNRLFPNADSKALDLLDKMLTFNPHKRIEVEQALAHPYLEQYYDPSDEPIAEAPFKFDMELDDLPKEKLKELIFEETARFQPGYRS

In the case of `CC(=O)O[C@H]1C(=O)[C@@]2(C)[C@H]([C@H](OC(=O)c3ccccc3)[C@]3(O)C[C@H](OC(=O)[C@H](O)[C@@H](NC(=O)c4ccccc4)c4ccccc4)C(C)=C1C3(C)C)[C@]1(OC(C)=O)CO[C@@H]1C[C@@H]2O` [PACLITAXEL], the Activity with MCF7 [1], in the experiment with BT-474 [2] and with MDA-MB-468 [3] was 10 - 15% in each case.
Regarding `CC1=CC(=O)c2c(O)cccc2C1=O` [PLUMBAGIN], the CI was 0.5 - 1 in the experiment on MDA-MB-468 [4], 0.6 in the experiment with BT-474 [5] and 0.9 with MCF7 [6]. Also, the Activity with MCF7 [7] was found to be 10%; in the experiment with BT-474 [8] it was 15%; in the experiment on MDA-MB-468 [10], 20%; with MDA-MB-468 [11] it was 35%; in the experiment on MDA-MB-468 [21], 25%; in the experiment on MCF7/PTX [25], 20%. For the same molecule, the Activity with MCF7 [26] was 20%. Moreover, the outcome with MCF7 [9], in the experiment with BT-474 [22] and in the experiment on MCF7/PTX [28] was Active. Moreover, the inhibition result in [12], in experiment [13], in experiment [14], in [15], in experiment [16] and in [17] was “Active” in each case. The inhibition result in experiment [18], in experiment [19], in experiment [20] and in experiment [27] was “Active” each time. Besides, the IC50 in the experiment on MCF7 [23] and in the experiment with MCF7/PTX [24] was 3.5 µM in each case.

As a reminder, the IC50 is the concentration at which inhibition is half-maximal.

The values above are taken from ChEMBL document CHEMBL4400562, “Plumbagin Increases Paclitaxel-Induced Cell Death and Overcomes Paclitaxel Resistance in Breast Cancer Cells through ERK-Mediated Apoptosis Induction” (J Nat Prod, 2019).
